H9c2 TAG inh = reduces triacylglycerol accumulation in H9c2 cells | Nile Red lipid (TAG) fluorescence; cells loaded with 200 µM oleic acid | 0.66% of 230,000 active | AID 651582 | inhibition, % at 12.5 µM;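 active = pattern-corrected inhibition of lipid staining of at least 50% with the nuclear-stain viability signal not falling by more than 50%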;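 also: 0% = DMSO wells and 100% = triacsin C control wells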
ABHD5-PLIN5 inh = blocks binding of human ABHD5 to perilipin-5 | inhibition, % at 4 µM | 0.78% of 360,000 active | AID 602281 | Q00G26+Q8WTS1 | Split G. princeps luciferase complementation, luminescence, 4 h;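 active = inhibition above the mean inhibition across every tested compound plus 3 SD, cut at about 22% in these data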;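 also: 0% = DMSO only wells and the 100% control is not disclosed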
Target sequence (Q00G26 whole entry, looked up): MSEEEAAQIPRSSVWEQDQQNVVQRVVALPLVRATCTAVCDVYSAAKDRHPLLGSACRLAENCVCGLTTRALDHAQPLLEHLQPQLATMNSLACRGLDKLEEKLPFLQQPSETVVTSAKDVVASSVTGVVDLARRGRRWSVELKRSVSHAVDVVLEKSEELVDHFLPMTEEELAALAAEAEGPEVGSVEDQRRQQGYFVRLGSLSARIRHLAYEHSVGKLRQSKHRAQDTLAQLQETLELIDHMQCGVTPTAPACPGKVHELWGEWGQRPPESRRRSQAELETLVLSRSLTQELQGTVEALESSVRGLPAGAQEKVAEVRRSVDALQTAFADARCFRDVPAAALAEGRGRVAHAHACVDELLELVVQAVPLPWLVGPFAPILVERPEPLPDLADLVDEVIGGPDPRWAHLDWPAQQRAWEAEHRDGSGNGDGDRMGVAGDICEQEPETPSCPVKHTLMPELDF
Target sequence (Q8WTS1 whole entry, looked up): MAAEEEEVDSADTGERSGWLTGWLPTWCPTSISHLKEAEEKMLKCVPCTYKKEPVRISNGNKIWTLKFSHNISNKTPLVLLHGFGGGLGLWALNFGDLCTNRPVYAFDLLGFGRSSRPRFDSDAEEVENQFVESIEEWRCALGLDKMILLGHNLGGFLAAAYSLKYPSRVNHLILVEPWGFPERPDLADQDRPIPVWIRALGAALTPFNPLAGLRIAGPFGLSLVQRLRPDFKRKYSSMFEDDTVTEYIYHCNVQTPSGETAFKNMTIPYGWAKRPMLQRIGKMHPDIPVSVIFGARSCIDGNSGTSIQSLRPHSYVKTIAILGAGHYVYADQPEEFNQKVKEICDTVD
HIF activator = HIF pathway transcriptional activation | U2OS HRE-luciferase reporter, luminescence; normalized: DMSO 0%, desferrioxamine 100% | activation, % at 7.5 µM (by protocol) | 0.32% of 300,000 active | AID 1910;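 active = mean activation of at least 10% of the iron chelator positive control signal, with at least half of replicates also reaching 10%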
GAA850 FXN act = frataxin GAA850 promoter activation | HEK293 lucGAA850 FXN promoter luciferase reporter, 24 h; percent of 10 µM SAHA response | activation, % at 6 µM | 0.56% of 360,000 active | AID 540364;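 active = activation above the average of all compounds screened plus 3 SD, cutoff fixed separately per campaign, cut at about 7.5% in these data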;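 also: 0% = DMSO wells and 100% = 10 µM SAHA wells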
Rad51 HR inh = blocks human Rad51 in homologous recombination; Q06609; hRad51 DNA strand exchange, fluorescence dequenching; inhibition, % at 10 µM; 0.085% of 200,000 active;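 active = inhibition above 40% at the single screening dose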;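 also: 0% = DMSO control wells and 100% = blanks with heterologous ssDNA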
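System: human Rad51 nucleoprotein filaments preassembled on unlabelled ssDNA. Reagent: labelled 47-mer dsDNA for strand exchange. Schedule: 30-min compound preincubation and 15-min exchange, both room temperature. Measured by: FRET fluorescence dequenching, excitation 485 nm, emission 520 nm. Read-out: Fluorescence-based percent inhibition, control- and blank-normalised. Benchmarks: plate controls and plate blanks.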
Hsp70 act = switches on Hsp70 transcription. HeLa Hsp70 promoter luciferase reporter, luminescence; scaled: vehicle 0, proteasome-inhibitor control 100%. activation, % at 10 µM. 0.04% of 200,000 active. AID 1203;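 active = activation above the mean across all tested compounds plus 3 SD, cutoff set per campaign, cut at about 5.5% in these data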;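 also: 100% = MG132 at 30 µM as the positive control and 0% = DMSO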
GAA30 FXN cntr = activates GAA30 frataxin promoter, counter-screen for GAA850 activators; 66% of 1,900 active; HEK293 lucGAA30 FXN promoter luciferase, 24 h; DMSO = 0%, 5 µM ipriflavone = 100%; activation, % at 6 µM; shares compounds with GAA850 FXN act; AID 588350;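 active = mean activation above the mean of solvent-only control wells plus 3 SD, cut at about 22% in these data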;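 also: counterscreen of GAA850 promoter hits where activity marks nonselective or luminescence artifacts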
FXN GAA850 conf = GAA850 FXN promoter activation confirmation. activation, % at 6 µM. AID 588351. 86% of 1,900 active. shares compounds with GAA850 FXN act. HEK293 lucGAA850 FXN promoter luciferase reporter, 24 h; 100% = activation by SAHA;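 active = mean activation above a set limit taken from the primary screen, cut at about 8% in these data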;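 also: 0% = DMSO wells and 100% = 10 µM SAHA wells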
An asterisk follows results filed as active; . = not tested or not shown. Only some compounds are listed: those with a hit (about 1.9% of all), similar ones and a draw of the others.

SMILES | H9c2 TAG inh | ABHD5-PLIN5 inh | HIF activator | GAA850 FXN act | Rad51 HR inh | Hsp70 act | GAA30 FXN cntr | FXN GAA850 conf
CCCCn1nnnc1C(c1ccccc1)N1CCN(c2c(Cl)cncc2Cl)CC1 (stereo unspecified) | . | 2.9 | . | . | . | . | . | .
CCOc1ccc(C(=O)NCC(=O)OCCCC(=O)c2ccc(F)cc2)cc1OCC | 7.1 | 6.5 | . | 0.6 | . | . | . | .
CCCc1nc2ccc(C)cn2c1Cc1cccc(Cl)c1 | . | 4.5 | . | . | . | . | . | .
CCOC(=O)c1sc(-c2ccc(Br)cc2)cc1N | . | -12.4 | 3.6 | 15.9* | -3.2 | -0.2 | 116.6* | 42.8*
O=C(NC12CC3CC(CC(C3)C1)C2)c1cc([N+](=O)[O-])ccc1N1CCOCC1 | -11.3 | 1.7 | -0.2 | 10.4* | . | -0.2 | 17.1 | 10.5*
CCOc1ncccc1C(=O)Nc1cc(S(=O)(=O)N2CCCCC2)ccc1C | -0.3 | -7.1 | . | -1.2 | . | . | . | .
CS(=O)(=O)c1ccccc1C(=O)N(CCC1=CCCCC1)c1c(N)n(Cc2ccccc2)c(=O)[nH]c1=O | -18.0 | 5.3 | 0.1 | -0.5 | . | . | . | .
O=C(Oc1c(-c2ccccc2)oc2ccccc2c1=O)c1ccccc1 | . | 1.3 | 0.8 | 12.9* | . | 0.9 | 45.3* | 18.7*
N#Cc1ccccc1S(=O)(=O)N1CCN(C(=O)C2COc3ccccc3O2)CC1 (stereo unspecified) | -14.3 | -0.3 | . | 0.3 | . | . | . | .
O=C(CCNC(=O)c1ccc([N+](=O)[O-])cc1)NCCc1ccccc1 | . | -5.0 | -1.5 | 1.8 | . | . | . | .
COc1ccc2ccccc2c1/C=N/NC(=S)Nc1cc(S(=O)(=O)N2CCOCC2)ccc1N1CCOCC1 | . | 8.3 | 1.1 | 3.1 | 3.7 | -0.4 | . | .
COC(=O)c1ccc(NN=Nc2ccc(C)cc2)cc1 | . | 7.0 | 1.3 | 7.8* | -2.0 | -0.6 | 84.2* | 31.2*
Nn1c(C2CCCCC2)nc2ccccc2c1=O | -1.0 | -8.2 | 0.0 | -1.6 | -8.3 | . | . | .
COc1ccc(C(C)=O)cc1CC1(C)C(=O)Nc2ccc(-c3ccccc3OC)cc21 (stereo unspecified) | 9.7 | -1.5 | . | 15.5* | . | . | 9.8 | 9.2*
O=C(Nc1cccc(C(F)(F)F)c1)C(=O)N1CCCCC1 | -5.3 | 5.7 | 2.3 | 8.1* | . | 0.1 | 52.7* | 21.2*
CC[C@@]12C(=O)N(c3cccc(F)c3)C(=O)N1[C@H](c1ccc(Br)cc1)[C@@H]1C(=O)N(C(C)(C)C)C(=O)[C@@H]12 | -15.4 | 4.1 | -1.7 | 14.8* | . | . | 25.9* | 12.9*
Cc1c(C(=O)OCCOC(C)C)[nH]c2c1C(=O)CC(C)(C)C2 | . | -8.0 | -0.1 | 10.0* | 1.1 | 0.1 | 35.4* | 13.1*
COc1ccc(-c2nc(Cn3c(SCc4cccc(F)c4)nc4ccncc43)c(C)o2)cc1OC | -0.9 | 7.0 | 0.1 | 12.5* | 1.9 | 0.0 | 18.9 | 3.9
Cc1ccc(-c2noc(CN(C)C(=O)c3ccc(Br)o3)n2)cc1 | 2.9 | -7.5 | -0.3 | -0.1 | . | . | . | .
CCc1nc2ccc(C(=O)NCCCn3ccnc3)cn2c1N(C)CCC(C)C | -7.0 | -3.7 | . | 1.7 | . | . | . | .
COc1cc(OC)cc(C(=O)OC(C)C(=O)NC2CCCc3ccccc32)c1 (stereo unspecified) | 25.0 | 5.7 | . | -0.3 | . | . | . | .
c1cnc(SCCOc2ccc3c(c2)CCC3)nc1 | 2.0 | 8.3 | 1.4 | 8.2* | -8.6 | 0.1 | 100.6* | 38.0*
COc1ccc(CNC(=O)c2sccc2-c2ccccc2)cc1OC | -16.3 | 5.6 | -0.2 | 1.8 | . | . | . | .
COc1cc(/C=C/C(=O)O)ccc1O | . | 4.2 | 0.0 | 16.1* | -2.4 | . | 3.2 | 7.1
Cc1cccc(Nc2nc(-c3sc(C)nc3C)cs2)c1 | . | -4.0 | 3.9 | 8.5* | . | . | 96.5* | 32.5*
Cc1cc(C)n2c(Nc3c(C)cccc3C)c(-c3ccccn3)nc2n1 | . | -4.7 | . | . | . | . | . | .
NC(=O)c1ccccc1NC(=O)CCn1c(=S)oc2ccccc21 | . | 5.8 | 0.4 | 0.8 | . | . | . | .
O=C(NCc1ccc2c(c1)OCO2)OCc1ccccc1 | . | -2.2 | . | . | . | . | . | .
Cc1cccc(/C=N/NC(=O)c2cccc([N+](=O)[O-])c2)n1 | . | -1.3 | 0.1 | 12.2* | -12.5 | 3.6 | -39.1 | 11.4*

Screens: PubChem, several laboratories
